Measured values pooled from the literature.
Each line is one published result; the experiments were not run side by side.

SMILES | target or system | assay | system | conditions | measurement | value
Cn1cc2c3c1C(=O)C(NCCc1ccc(O)cc1)=CC3=[N+](C)CC2 | Plasmodium falciparum | parasite growth, SYBR Green | 3D7 | blood stage | IC50 | 43.7 nM
CC(C)C[C@@H]1NC(=O)CNC(=O)[C@H](CC(N)=O)NC(=O)[C@H](CCCNC(=N)N)NC(=O)[C@H]([C@@H](C)O)NC(=O)[C@@H]2CSSC[C@@H]3NC(=O)[C@H]([C@@H](C)O)NC(=O)CNC(=O)CNC(=O)[C@H](C(C)C)NC(=O)[C@@H]4CSSC[C@H](NC(=O)[C@H](CCCCN)NC(=O)[C@H](CSSC[C@H](NC(=O)[C@H](C(C)C)NC(=O)[C@@H]5CCCN5C1=O)C(=O)NCC(=O)N[C@@H](CCC(=O)O)C(=O)N[C@@H]([C@@H](C)O)C(=O)N4)NC(=O)CNC(=O)[C@@H]1CCCN1C(=O)[C@H]([C@@H](C)O)NC(=O)[C@H](CC(N)=O)NC3=O)C(=O)N[C@@H](CO)C(=O)N[C@@H](Cc1c[nH]c3ccccc13)C(=O)N1CCC[C@H]1C(=O)N[C@@H](C(C)C)C(=O)N2 | Sf9 | cell growth or viability, MTT |  | 24 h | IC50 | 2600 nM
Cn1cc2c3c1C(=O)C(N)=CC3=NCC2 | Plasmodium falciparum | parasite growth, SYBR Green | 3D7 | blood stage | IC50 | 3300 nM
CC(C)C[C@@H]1NC(=O)[C@H](CCCCN)NC(=O)[C@H](CC(N)=O)NC(=O)[C@H](CCCNC(=N)N)NC(=O)[C@H]([C@@H](C)O)NC(=O)[C@@H]2CSSC[C@@H]3NC(=O)[C@H]([C@@H](C)O)NC(=O)CNC(=O)CNC(=O)[C@H](C(C)C)NC(=O)[C@@H]4CSSC[C@H](NC(=O)[C@H]([C@@H](C)O)NC(=O)[C@H](CSSC[C@H](NC(=O)[C@H](C(C)C)NC(=O)[C@@H]5CCCN5C1=O)C(=O)NCC(=O)N[C@@H](CCC(=O)O)C(=O)N[C@@H]([C@@H](C)O)C(=O)N4)NC(=O)CNC(=O)[C@@H]1CCCN1C(=O)[C@H]([C@@H](C)O)NC(=O)[C@H](CC(N)=O)NC3=O)C(=O)N[C@@H](CO)C(=O)N[C@@H](Cc1c[nH]c3ccccc13)C(=O)N1CCC[C@H]1C(=O)N[C@@H](C(C)C)C(=O)N2 | Sf9 | cell growth or viability, MTT |  | 24 h | IC50 | 3000 nM
OC(c1cc(C(F)(F)F)nc2c(C(F)(F)F)cccc12)C1CCCCN1 (stereo not shown) | Plasmodium falciparum | parasite growth, SYBR Green | W2 | 48 h, drug-resistant strain, blood stage | IC50 | 20.7 nM
CC(C)C[C@@H]1NC(=O)[C@H](CC(N)=O)NC(=O)[C@H](CCCNC(=N)N)NC(=O)[C@H]([C@@H](C)O)NC(=O)[C@@H]2CSSC[C@@H]3NC(=O)[C@H]([C@@H](C)O)NC(=O)CNC(=O)CNC(=O)[C@H](C(C)C)NC(=O)[C@@H]4CSSC[C@H](NC(=O)[C@H]([C@@H](C)O)NC(=O)[C@H](CSSC[C@H](NC(=O)[C@H](C(C)C)NC(=O)[C@@H]5CCCN5C(=O)[C@H](CC(C)C)NC1=O)C(=O)NCC(=O)N[C@@H](CCC(=O)O)C(=O)N[C@@H]([C@@H](C)O)C(=O)N4)NC(=O)CNC(=O)[C@@H]1CCCN1C(=O)[C@H]([C@@H](C)O)NC(=O)[C@H](CC(N)=O)NC3=O)C(=O)N[C@@H](CO)C(=O)N[C@@H](Cc1c[nH]c3ccccc13)C(=O)N1CCC[C@H]1C(=O)N[C@@H](C(C)C)C(=O)N2 | Sf9 | cell growth or viability, MTT |  | 24 h | IC50 | 1800 nM
CCCCCNCC(O)c1cc(Cl)cc2c1-c1ccc(Cl)cc1C2 (racemic) | Plasmodium falciparum | parasite growth, SYBR Green | W2 | 48 h, drug-resistant strain, blood stage | IC50 | 8.7 nM
Cc1c2ccncc2c(C)c2c1[nH]c1ccccc12 | NCI-H460 | cell growth or viability, SRB |  | 72 h | GI50 | 4100 nM
Cn1cc2c3c1C(=O)C(N)=CC3=[N+](C)CC2 | Plasmodium falciparum | parasite growth, SYBR Green | DD2 | blood stage | IC50 | 1350 nM
O[C@@H](CN[C@@H](COCC1CC1)Cc1ccccc1)c1cc(Cl)cc2c1-c1ccc(Cl)cc1C2 | Plasmodium falciparum | parasite growth, SYBR Green | W2 | 48 h, drug-resistant strain, blood stage | IC50 | 5.4 nM
